For orientation: IC50 means the concentration at which inhibition is half-maximal.

Each structure is given as a SMILES string.

These results are taken from ChEMBL document CHEMBL3112486, “Novel class of benzoic acid ester derivatives as potent PDE4 inhibitors for inhaled administration in the treatment of respiratory diseases” (J Med Chem, 2014).

One assay addresses T1, Phosphodiesterase 4 (Homo sapiens, UniProt P27815+Q08499+Q07343+Q08493). Put plainly: Inhibition of PDE4 isolated from human U937 cells assessed as […] by LANCE assay. Type of assay: cell-free. The following applies: u-937. Background: cAMP levels reflect the balance of adenylyl cyclase and phosphodiesterase activity.
`O=C(O[C@@H](Cc1c(Cl)c[n+]([O-])cc1Cl)c1ccc(OC(F)F)c(OCC2CC2)c1)c1ccc(Cl)cc1`: the IC50 turned out to be 160 pM.

For the compound `CS(=O)(=O)Nc1cc(C(=O)O[C@@H](Cc2c(Cl)c[n+]([O-])cc2Cl)c2ccc(OC(F)F)c(OCC3CC3)c2)ccc1OCc1ccccc1`, the IC50 was 320 pM.

For `O=C(O[C@@H](Cc1c(Cl)c[n+]([O-])cc1Cl)c1ccc(OC(F)F)c(OCC2CC2)c1)c1ccc([N+](=O)[O-])c(OCC2CC2)c1`, the IC50 came to 210 pM.

With `O=C(O/C(=C\c1c(Cl)cncc1Cl)c1ccc(OC(F)F)c(OCC2CC2)c1)c1ccc(OC(F)F)c(OCC2CC2)c1`, the IC50 amounted to 1180 pM.

On to `COc1ccc(C(=O)O[C@@H](Cc2c(Cl)c[n+]([O-])cc2Cl)c2ccc(OC(F)F)c(OCC3CC3)c2)cc1NS(C)(=O)=O`, for which the IC50 was 40 pM.

Take `COc1ccc(C(=O)O[C@@H](Cc2c(Cl)c[n+]([O-])cc2Cl)c2ccc(OC(F)F)c(OCC3CC3)c2)cc1`: the 50% inhibitory concentration (IC50) amounted to 140 pM.

Consider `O=C(O[C@@H](Cc1c(Cl)c[n+]([O-])cc1Cl)c1ccc(OC(F)F)c(OCC2CC2)c1)c1ccc(C(F)(F)F)cc1`, for which the IC50 was 200 pM.

Regarding `COc1ccc(C(=O)O[C@@H](Cc2c(Cl)c[n+]([O-])cc2Cl)c2ccc(OC(F)F)c(OCC3CC3)c2)cc1O`, the 50% inhibitory concentration (IC50) is 80 pM.

`COc1cc(NS(C)(=O)=O)ccc1C(=O)O[C@@H](Cc1c(Cl)c[n+]([O-])cc1Cl)c1ccc(OC(F)F)c(OCC2CC2)c1`: the IC50 amounted to 60 pM.

`O=C(O[C@H](Cc1c(Cl)c[n+]([O-])cc1Cl)c1ccc(OC(F)F)c(OCC2CC2)c1)c1ccc(OC(F)F)c(OCC2CC2)c1`: the IC50 amounted to 2430 pM.

Turning to `CS(=O)(=O)Nc1ccc(C(=O)O[C@@H](Cc2c(Cl)c[n+]([O-])cc2Cl)c2ccc(OC(F)F)c(OCC3CC3)c2)c(OCC2CC2)c1`, the 50% inhibitory concentration (IC50) turned out to be 260 pM.

Consider `COc1cccc(NS(C)(=O)=O)c1C(=O)O[C@@H](Cc1c(Cl)c[n+]([O-])cc1Cl)c1ccc(OC(F)F)c(OCC2CC2)c1`, for which the IC50 was found to be 6830 pM.

`CS(=O)(=O)Nc1cc(OCC2CC2)cc(C(=O)O[C@@H](Cc2c(Cl)c[n+]([O-])cc2Cl)c2ccc(OC(F)F)c(OCC3CC3)c2)c1`: the IC50 was determined as 60 pM.

With `O=C(O[C@@H](Cc1c(Cl)c[n+]([O-])cc1Cl)c1ccc(OC(F)F)c(OCC2CC2)c1)c1ccc(C(=O)O)c(OCC2CC2)c1`, the IC50 came out at 50 pM.

In the case of `Nc1ccc(C(=O)O[C@@H](Cc2c(Cl)c[n+]([O-])cc2Cl)c2ccc(OC(F)F)c(OCC3CC3)c2)cc1OCC1CC1`, the IC50 is 90 pM.

In the case of `CS(=O)(=O)Nc1cc(C(=O)O[C@@H](Cc2c(Cl)c[n+]([O-])cc2Cl)c2ccc(OC(F)F)c(OCC3CC3)c2)ccc1OCC1CC1`, the IC50 amounted to 130 pM.

Turning to `O=C(OC(Cc1c(Cl)cncc1Cl)c1ccc(OC(F)F)c(OCC2CC2)c1)c1ccccc1` (racemic), the IC50 came out at 1140 pM.

Turning to `CS(=O)(=O)Nc1ccc(OCC2CC2)c(C(=O)O[C@@H](Cc2c(Cl)c[n+]([O-])cc2Cl)c2ccc(OC(F)F)c(OCC3CC3)c2)c1`, the IC50 is 400 pM.

As for `COc1cc(C(=O)O[C@@H](Cc2c(Cl)c[n+]([O-])cc2Cl)c2ccc(OC(F)F)c(OCC3CC3)c2)ccc1NS(C)(=O)=O`, the IC50 was determined as 60 pM.

Regarding `COc1ccc(C(=O)O[C@@H](Cc2c(Cl)c[n+]([O-])cc2Cl)c2ccc(OC(F)F)c(OCC3CC3)c2)cc1OC(C)=O`, the IC50 came to 50 pM.

In the case of `Cc1ccc(C(=O)O[C@@H](Cc2c(Cl)c[n+]([O-])cc2Cl)c2ccc(OC(F)F)c(OCC3CC3)c2)cc1`, the IC50 amounted to 100 pM.

Turning to `COc1ccc(C(=O)O[C@@H](Cc2c(Cl)c[n+]([O-])cc2Cl)c2ccc(OC(F)F)c(OCC3CC3)c2)cc1Oc1ccccc1`, the IC50 came out at 210 pM.

As for `Cc1cc(C(=O)O[C@@H](Cc2c(Cl)c[n+]([O-])cc2Cl)c2ccc(OC(F)F)c(OCC3CC3)c2)ccc1NS(C)(=O)=O`, the IC50 was 50 pM.

For the compound `COc1ccc(NS(C)(=O)=O)c(C(=O)O[C@@H](Cc2c(Cl)c[n+]([O-])cc2Cl)c2ccc(OC(F)F)c(OCC3CC3)c2)c1`, the half-inhibitory concentration (IC50) was found to be 400 pM.

Another assay concerns the target T1, Phosphodiesterase 4. Kind of assay: Inhibition of PDE4 activity in human PBMC assessed as inhibition of LPS-induced TNFalpha release after 18 hrs by ELISA.
Settings: not given
An outline of the steps:
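Human PBMCs plated at 10^5 cells/well in RPMI 1640 without phenol red plus 10% FBS, at 37 °C, 5% CO2. Compound added at 10^-15 to 10^-6 M (final DMSO 0.2%), with E. coli LPS at 3 ng/mL final, for 18 h. TNFα in supernatant measured by paired-antibody ELISA. IC50 from four-parameter logistic nonlinear regression, reported with 95% confidence intervals.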
Background: In an ELISA, binding on a coated surface is turned into a signal by an enzyme label.
Consider `O=C(O[C@@H](Cc1c(Cl)c[n+]([O-])cc1Cl)c1ccc(OC(F)F)c(OCC2CC2)c1)c1ccc(Cl)cc1`, for which the IC50 came out at 1850 pM.

Turning to `CS(=O)(=O)Nc1cc(C(=O)O[C@@H](Cc2c(Cl)c[n+]([O-])cc2Cl)c2ccc(OC(F)F)c(OCC3CC3)c2)ccc1OCc1ccccc1`, the IC50 was 530 pM.

For the compound `O=C(O[C@@H](Cc1c(Cl)c[n+]([O-])cc1Cl)c1ccc(OC(F)F)c(OCC2CC2)c1)c1ccc([N+](=O)[O-])c(OCC2CC2)c1`, the concentration for half-maximal inhibition (IC50) was 690 pM.

Regarding `COc1ccc(C(=O)O[C@@H](Cc2c(Cl)c[n+]([O-])cc2Cl)c2ccc(OC(F)F)c(OCC3CC3)c2)cc1NS(C)(=O)=O`, the half-inhibitory concentration (IC50) was 60 pM.

`COc1ccc(C(=O)O[C@@H](Cc2c(Cl)c[n+]([O-])cc2Cl)c2ccc(OC(F)F)c(OCC3CC3)c2)cc1`: the IC50 amounted to 470 pM.

For the compound `O=C(O[C@@H](Cc1c(Cl)c[n+]([O-])cc1Cl)c1ccc(OC(F)F)c(OCC2CC2)c1)c1ccc(C(F)(F)F)cc1`, the IC50 is 21000 pM.

For the compound `COc1ccc(C(=O)O[C@@H](Cc2c(Cl)c[n+]([O-])cc2Cl)c2ccc(OC(F)F)c(OCC3CC3)c2)cc1O`, the IC50 was 750 pM.

For the compound `COc1cc(NS(C)(=O)=O)ccc1C(=O)O[C@@H](Cc1c(Cl)c[n+]([O-])cc1Cl)c1ccc(OC(F)F)c(OCC2CC2)c1`, the IC50 amounted to 430 pM.

Regarding `CS(=O)(=O)Nc1ccc(C(=O)O[C@@H](Cc2c(Cl)c[n+]([O-])cc2Cl)c2ccc(OC(F)F)c(OCC3CC3)c2)c(OCC2CC2)c1`, the half-maximal inhibitory concentration (IC50) was 1960 pM.

Consider `COc1cccc(NS(C)(=O)=O)c1C(=O)O[C@@H](Cc1c(Cl)c[n+]([O-])cc1Cl)c1ccc(OC(F)F)c(OCC2CC2)c1`, for which the IC50 is more than 60000 pM.

For `CS(=O)(=O)Nc1cc(OCC2CC2)cc(C(=O)O[C@@H](Cc2c(Cl)c[n+]([O-])cc2Cl)c2ccc(OC(F)F)c(OCC3CC3)c2)c1`, the IC50 worked out at 920 pM.

As for `O=C(O[C@@H](Cc1c(Cl)c[n+]([O-])cc1Cl)c1ccc(OC(F)F)c(OCC2CC2)c1)c1ccc(C(=O)O)c(OCC2CC2)c1`, the IC50 came to 300 pM.

Consider `Nc1ccc(C(=O)O[C@@H](Cc2c(Cl)c[n+]([O-])cc2Cl)c2ccc(OC(F)F)c(OCC3CC3)c2)cc1OCC1CC1`, for which the IC50 was determined as 110 pM.

Regarding `CS(=O)(=O)Nc1cc(C(=O)O[C@@H](Cc2c(Cl)c[n+]([O-])cc2Cl)c2ccc(OC(F)F)c(OCC3CC3)c2)ccc1OCC1CC1`, the IC50 amounted to 120 pM.

Consider `CS(=O)(=O)Nc1ccc(OCC2CC2)c(C(=O)O[C@@H](Cc2c(Cl)c[n+]([O-])cc2Cl)c2ccc(OC(F)F)c(OCC3CC3)c2)c1`, for which the concentration for half-maximal inhibition (IC50) was 4900 pM.

As for `COc1cc(C(=O)O[C@@H](Cc2c(Cl)c[n+]([O-])cc2Cl)c2ccc(OC(F)F)c(OCC3CC3)c2)ccc1NS(C)(=O)=O`, the IC50 stood at 380 pM.

In the case of `COc1ccc(C(=O)O[C@@H](Cc2c(Cl)c[n+]([O-])cc2Cl)c2ccc(OC(F)F)c(OCC3CC3)c2)cc1OC(C)=O`, the IC50 was 960 pM.

As for `Cc1ccc(C(=O)O[C@@H](Cc2c(Cl)c[n+]([O-])cc2Cl)c2ccc(OC(F)F)c(OCC3CC3)c2)cc1`, the IC50 is 660 pM.

As to `COc1ccc(C(=O)O[C@@H](Cc2c(Cl)c[n+]([O-])cc2Cl)c2ccc(OC(F)F)c(OCC3CC3)c2)cc1Oc1ccccc1`, the IC50 came to 1360 pM.

Turning to `Cc1cc(C(=O)O[C@@H](Cc2c(Cl)c[n+]([O-])cc2Cl)c2ccc(OC(F)F)c(OCC3CC3)c2)ccc1NS(C)(=O)=O`, the IC50 turned out to be 410 pM.

For the compound `COc1ccc(NS(C)(=O)=O)c(C(=O)O[C@@H](Cc2c(Cl)c[n+]([O-])cc2Cl)c2ccc(OC(F)F)c(OCC3CC3)c2)c1`, the half-maximal inhibitory concentration (IC50) was more than 60000 pM.
